STAT1 blocker = STAT1 signaling inhibitors, primary screen, cell-based, HTS, luciferase reporter; NIH 3T3 STAT1-luciferase reporter, IFN-gamma, luminescence; inhibition, % at 5.5 µM; hit rate 0.35% among 200,000;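 active = inhibition above a set limit, the mean inhibition across all tested compounds plus 3 SD, cut at about 34% in these data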;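 note: 0% = IFN-gamma with DMSO and 100% = IFN-gamma with 300 µM nifuroxazide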
STAT3 act = IL-6 driven STAT3 reporter potentiators, primary screen, U3A cells, luciferase, luminescence, MLSCN library. IL-6 STAT3-luciferase reporter; 100% = signal with IL-6 EC80 alone. activation (% of control), % at 5.6 µM. hit rate 0.91% among 190,000;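 active = activation above the screen-wide mean of compound activation plus 3 SD, cut at about 130% in these data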;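 note: 0% = background luminescence of wells with medium and substrate only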
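Test system: Human STAT1-deficient U3A cells with stable STAT3-luciferase reporter | Also added: Interleukin-6, 33 ng/mL | Timing: Compound pre-incubation 1 h before IL-6, then 6 h stimulation at 37 °C | Technique: Luciferase reporter luminescence | Read-out: Percent of IL-6-only median luminescence | Benchmarks: IL-6-only wells as 100% reference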
NF-kB neuron act = activators of NF-kB expression in neurons, primary screen, cell-based, HTS; human neuronal cells, NF-kB reporter expression; hits give high values; fold change at 12.5 µM; hit rate 1.6% among 190,000; AID 1239, 2008; in the data active = fold change above about 3.3
APP 5'UTR act = activators of APP 5'UTR luciferase reporter, primary screen, SH-SY5Y cells. SH-SY5Y APP 5'UTR luciferase reporter, luminescence; zero percent = DMSO vehicle wells. activation, % at 2 µM. hit rate 1% among 190,000. AID 1276, 2008;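 active = activation above a set limit, based on mean plus 3 SD of controls, cut at about 140% in these data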
STAT3 blocker = IL-6 driven STAT3 reporter inhibitors, primary screen, U3A cells, luciferase, luminescence, MLSCN library; hit rate 0.89% among 190,000; IL-6 STAT3-luciferase reporter; host cell line lacks STAT1; inhibition, % at 5.5 µM;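 active = inhibition above the mean inhibition across all screened compounds plus 3 SD, cut at about 44% in these data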;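 note: 0% = DMSO only wells and 100% = 100 µM nifuroxazide control wells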
STAT1 activator = STAT1 signaling activators, primary screen, cell-based, HTS, luciferase reporter. activation (% of control), % at 5.5 µM. NIH 3T3 STAT1-luciferase reporter, IFN-gamma, luminescence; 100% = IFN-gamma alone, no compound. hit rate 2.6% among 200,000;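 active = activation above the screen-wide mean activation plus 3 SD, cut at about 130% in these data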;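 note: raw ratio to IFN-gamma control signal so 100% means no change and 0% no light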
* marks the source's active call; other numbers are inactive results. Compounds with a hit are over-represented: about 5.1% of the library has one in this group of screens.

How did CNc1cnn(-c2ccc(C)cc2)c(=O)c1Sc1ccc(C)cc1 do in these assays?
STAT1 blocker: -2; STAT3 act: 106; NF-kB neuron act: 0.9; APP 5'UTR act: 7; STAT3 blocker: 2; STAT1 activator: 102

How did Cc1cc(C(=O)CN2CCC(C)CC2)c(C)n1-c1ccccc1F do in these assays?
STAT1 blocker: -39; STAT3 act: 72; NF-kB neuron act: 0.31; APP 5'UTR act: 132; STAT3 blocker: 30; STAT1 activator: 135*

Results for CN(Cc1cn[nH]c1-c1cc2ccccc2o1)CC1CCOCC1 ?
STAT1 blocker: -8; STAT3 act: 90; NF-kB neuron act: 1.2; APP 5'UTR act: 2; STAT3 blocker: 21; STAT1 activator: 106

Results for C=CC[n+]1ccc(/C=C2\C=Cc3cc(C)ccc3N2CC)c2ccccc21 ?
STAT1 blocker: 36*; STAT3 act: 26; NF-kB neuron act: 0.86; APP 5'UTR act: -27; STAT3 blocker: 86*; STAT1 activator: 65

Results for COc1ccc(CCC(=O)N2CCc3ccccc32)cc1 ?
STAT1 blocker: -36; STAT3 act: 84; NF-kB neuron act: 2.2; APP 5'UTR act: 37; STAT3 blocker: 20; STAT1 activator: 133*

Results for CC(OC(=O)CCc1nc2ccccc2c(=O)[nH]1)C(=O)c1ccc(C(C)(C)C)cc1 (configuration not stated) ?
STAT1 blocker: -9; STAT3 act: 98; NF-kB neuron act: 5.8*; APP 5'UTR act: 20; STAT3 blocker: 3; STAT1 activator: 108

How did CO/C(N)=C(\C#N)N=Cc1ccccc1Cl do in these assays?
STAT1 blocker: -32; STAT3 act: 98; NF-kB neuron act: 1.6; APP 5'UTR act: -6; STAT3 blocker: 14; STAT1 activator: 128

Results for S=c1[nH]nc(-c2ccc(Br)cc2)n1Cc1ccccc1 ?
STAT1 blocker: -8; STAT3 act: 105; NF-kB neuron act: 1; APP 5'UTR act: -18; STAT3 blocker: 0; STAT1 activator: 106

Results for Cc1cc(C(=O)COC(=O)c2ccc(Br)o2)c(C)n1C ?
STAT1 blocker: -37; STAT3 act: 100; NF-kB neuron act: 4*; APP 5'UTR act: 71; STAT3 blocker: 6; STAT1 activator: 135*

Results for COc1ccc(NC(=O)/C=C/c2cc(OC)c(OC)c(OC)c2)cn1 ?
STAT1 blocker: -1; STAT3 act: 87; NF-kB neuron act: 0.95; APP 5'UTR act: -2; STAT3 blocker: 22; STAT1 activator: 100

What do the screens show for `CC(=O)c1cc(C(=O)c2ccccc2)sc1Nc1ccccc1`?
STAT1 blocker: 0; STAT3 act: 99; NF-kB neuron act: 1.7; APP 5'UTR act: 13; STAT3 blocker: -2; STAT1 activator: 103

Results for O=C(CCc1nnc(Cc2ccc(-c3ccccc3)cc2)o1)N1CCCC1 ?
STAT1 blocker: 7; STAT3 act: 99; NF-kB neuron act: 1; APP 5'UTR act: -11; STAT3 blocker: 6; STAT1 activator: 92

Results for CC(=O)Nc1ccc2nc(NC(=O)CCc3ccccc3)sc2c1 ?
STAT1 blocker: -37; STAT3 act: 103; NF-kB neuron act: 1.1; APP 5'UTR act: 8; STAT3 blocker: -1; STAT1 activator: 134*

Results for O=C(COC(=O)c1cccs1)c1ccccc1 ?
STAT1 blocker: -34; STAT3 act: 105; NF-kB neuron act: 4.6*; APP 5'UTR act: 55; STAT3 blocker: 0; STAT1 activator: 131*

What do the screens show for `Cc1cc(Cl)ccc1OCCCC(N)=O`?
STAT1 blocker: 0; STAT3 act: 95; NF-kB neuron act: 0.94; APP 5'UTR act: -6; STAT3 blocker: 12; STAT1 activator: 100

How did Cc1ccsc1/C=N/Nc1ncnc2nc[nH]c12 do in these assays?
STAT1 blocker: -43; STAT3 act: 91; NF-kB neuron act: 2; APP 5'UTR act: 39; STAT3 blocker: 12; STAT1 activator: 138*

Results for NC(=O)c1cc2ccccc2o/c1=N/NC(=O)c1cccs1 ?
STAT1 blocker: -40; STAT3 act: 95; NF-kB neuron act: 0.63; APP 5'UTR act: -1; STAT3 blocker: 10; STAT1 activator: 134*

How did O=C(Nc1nccs1)c1cnccn1 do in these assays?
STAT1 blocker: 4; STAT3 act: 97; NF-kB neuron act: 1.3; APP 5'UTR act: 11; STAT3 blocker: 8; STAT1 activator: 96

How did Cc1ccccc1C(=O)O/N=C(\N)c1cccc([N+](=O)[O-])c1 do in these assays?
STAT1 blocker: -43; STAT3 act: 128; NF-kB neuron act: 3.2; APP 5'UTR act: 89; STAT3 blocker: -21; STAT1 activator: 139*

Results for COC(=O)c1ccc(-c2ncc[nH]2)cc1 ?
STAT1 blocker: -5; STAT3 act: 91; NF-kB neuron act: 1.4; APP 5'UTR act: 20; STAT3 blocker: 16; STAT1 activator: 103

Results for Cc1ncoc1C(=O)N1CCCC(C(=O)c2ccc(C(F)(F)F)cc2)C1 (configuration not stated) ?
STAT1 blocker: -10; STAT3 act: 104; NF-kB neuron act: 1.8; APP 5'UTR act: 9; STAT3 blocker: 0; STAT1 activator: 107

How did Cc1ccccc1C(=O)Nc1ccc(Br)cn1 do in these assays?
STAT1 blocker: -37; STAT3 act: 96; NF-kB neuron act: 3.8*; APP 5'UTR act: 111; STAT3 blocker: 15; STAT1 activator: 134*

What do the screens show for `COc1cc(C2(O)CCCCC2C)cc(OC)c1OC` (configuration not stated)?
STAT1 blocker: 1; STAT3 act: 94; NF-kB neuron act: 1.3; APP 5'UTR act: -2; STAT3 blocker: 12; STAT1 activator: 99

What do the screens show for `COc1c(Cl)cc(Cl)cc1/C=C/C(=O)c1ccc(NC(=O)c2cccs2)cc1`?
STAT1 blocker: -10; STAT3 act: 111; NF-kB neuron act: 5.7*; APP 5'UTR act: -11; STAT3 blocker: -14; STAT1 activator: 109

How did CC(=O)Nc1ccc(S(=O)(=O)NCc2ccncc2)cc1 do in these assays?
STAT1 blocker: 26; STAT3 act: 88; NF-kB neuron act: 1.1; APP 5'UTR act: 7; STAT3 blocker: 17; STAT1 activator: 74

What do the screens show for `O=C(Cc1cccs1)Nc1nc2c(s1)CCCC2`?
STAT1 blocker: -34; STAT3 act: 91; NF-kB neuron act: 6.1*; APP 5'UTR act: 80; STAT3 blocker: 14; STAT1 activator: 131*

What do the screens show for `Clc1ccc(Nc2nc3cccnc3s2)cc1`?
STAT1 blocker: -55; STAT3 act: 102; NF-kB neuron act: 2.8; APP 5'UTR act: 152*; STAT3 blocker: 1; STAT1 activator: 148*
